Activity calls are given as the source filed them. The calls are words filed in the database; no cut-off is given here.
system: not listed separately; assay: Antiproliferative activity against human CD8-positive T cells at 33 uM measured after 96 hrs by flow cytometry analysis relative to control; type: functional, CD8-positive T cell
How it was run: (§1)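 Human PBMC were isolated from leukocyte cones by density gradient centrifugation and frozen. After overnight high-density culture at 1×10^7 cells/ml, cells were labelled with 5 μM CFSE for 10 min at room temperature and stimulated with soluble anti-CD3 (OKT3) at 100 pg/mL. Culture ran 96 h. Proliferating CD4+ and CD8+ cells were scored by CFSE flow cytometry against a PBS control. n≥6 independent experiments; one-way ANOVA with Tukey.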

**Q.** Which Activity does the source give for `Cc1nnc2n1-c1ccc(Cl)cc1C(c1ccccc1)=NC2` [ALPRAZOLAM] here?
**A.** The Activity was 34.8%.

system: CD4+ve Th; assay: Induction of cell proliferation of human CD4+ve Th cells at 100 uM measured after 96 hrs by flow cytometry analysis relative to control; type: functional
How it was run: (§2)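 Rescue format on human PBMC. Cells were CFSE-labelled (5 μM), stimulated with anti-CD3 OKT3 at 100 pg/mL, and treated with alprazolam 33 μM plus test agent at 100 μM. Culture ran 96 h. Proliferating CD4+ and CD8+ T cell percentages were measured by flow cytometry. Vehicle controls (methanol, DMSO) were included. n≥6 independent experiments; one-way ANOVA with Tukey.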

**Q.** With `C[N+]1(C)CCc2cc3c(cc2[C@H]1[C@@H]1OC(=O)c2c1ccc1c2OCO1)OCO3.[I-]` as the compound, how does the Activity read?
**A.** Its Activity is 20%.

target: GABA-A receptor; anion channel; assay: Displacement of [3H]-muscimol from rat cortical synaptic membrane GABAA receptor assessed as inhibition constant by microscint-scintillation method; type: cell membranes, Cortex
How it was run: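 Rat cortical synaptic membranes, washed repeatedly in 50 mM Tris-HCl pH 7.4, 70–80 μg protein. Incubated at 0 °C with 5 nM [3H]-muscimol (final) and a range of test concentrations, then filtered and counted by scintillation. Nonspecific binding defined with 1.0 mM GABA. IC50 converted to Ki by Cheng–Prusoff, triplicate, three independent experiments.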

**Q.** With `O=C(c1ccc(OCc2ccccc2)cc1)N1CCC2(CCNCC2)CC1` as the compound, how does the Ki read?
**A.** Its Ki is 1 µM.

**Q.** For `O=C(c1ccc(O)cc1)N1CCC2(CCNCC2)CC1`, which Ki is on record?
**A.** Its Ki is 0.86 µM.

**Q.** What about the pKi of the same compound?
**A.** Its pKi is 6.08.

**Q.** With `O=C(c1cccc(OCc2ccccc2)c1)N1CCC2(CCNCC2)CC1` as the compound, how does the Ki read?
**A.** Its Ki is 1 µM.

**Q.** For `O=C(c1ccc(C(F)(F)F)cc1)N1CCC2(CCNCC2)CC1`, which Ki is on record?
**A.** Its Ki is 2.2 µM.

**Q.** For `CC(=O)N1CCC2(CCNCC2)CC1`, which Ki is on record?
**A.** Its Ki is > 100 µM.

**Q.** Which Ki does the source give for `O=C(c1cccc(Br)c1)N1CCC2(CCNCC2)CC1` here?
**A.** The Ki was 0.3 µM.

**Q.** Which Ki does the source give for `Nc1cccc(C(=O)N2CCC3(CCNCC3)CC2)c1` here?
**A.** The Ki was 1.2 µM.

**Q.** Which Ki does the source give for `O=C(c1ccc([N+](=O)[O-])cc1)N1CCC2(CCNCC2)CC1` here?
**A.** The Ki was 9.4 µM.

**Q.** Which results are given for `O=C(c1cccc(O)c1)N1CCC2(CCNCC2)CC1`?
**A.** Ki: 0.34 µM; pKi: 6.49

**Q.** With `O=C(c1ccc(Br)cc1)N1CCC2(CCNCC2)CC1` as the compound, how does the Ki read?
**A.** Its Ki is 0.23 µM.

**Q.** For `O=C(c1cccc([N+](=O)[O-])c1)N1CCC2(CCNCC2)CC1`, which Ki is on record?
**A.** Its Ki is 1.5 µM.

**Q.** With `O=C(c1cccc(OCc2cccs2)c1)N1CCC2(CCNCC2)CC1` as the compound, how does the Ki read?
**A.** Its Ki is 1 µM.

**Q.** Which Ki does the source give for `COC(=O)N1CCC2(CCNCC2)CC1` here?
**A.** The Ki was 37 µM.

**Q.** For `Cc1ccccc1C(=O)N1CCC2(CCNCC2)CC1`, which Ki is on record?
**A.** Its Ki is 4.2 µM.

**Q.** For `O=C(c1ccccc1Br)N1CCC2(CCNCC2)CC1`, which Ki is on record?
**A.** Its Ki is 2.7 µM.

**Q.** For `O=C(c1ccccc1)N1CCC2(CCNCC2)CC1`, which Ki is on record?
**A.** The Ki was 1.4 µM.

**Q.** Which results are given for `Nc1ccc(C(=O)N2CCC3(CCNCC3)CC2)cc1`?
**A.** Ki: 0.71 µM; pKi: 6.16

**Q.** With `Brc1ccc(CN2CCC3(CCNCC3)CC2)cc1` as the compound, how does the Ki read?
**A.** Its Ki is 27 µM.

**Q.** Which Ki does the source give for `Cc1cccc(CN2CCC3(CCNCC3)CC2)c1` here?
**A.** Its Ki is > 200 µM.

system: CD4+ve Th; assay: Antiproliferative activity against mouse CD4+ve Th cells at 100 uM measured after 48 hrs by flow cytometry analysis; type: functional, cell-based
How it was run: (§3)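 Splenocytes came from female wild-type BALB/c mice and were red-cell lysed. They were labelled with 5 μM CFSE for 10 min at room temperature and activated with soluble anti-mouse CD3 (145.2C11) at 33 ng/mL. Culture ran 48 h in RPMI with 10% FCS and 2 μM 2-mercaptoethanol. Percent proliferating CD4+ and CD8+ cells was read by flow cytometry. n≥6 independent experiments; one-way ANOVA with Tukey.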

**Q.** For `Cc1nnc2n1-c1ccc(Cl)cc1C(c1ccccc1)=NC2` [ALPRAZOLAM], which Activity is on record?
**A.** The Activity was “Active”.

system: not listed separately; assay: Antiproliferative activity against human CD4+ve T cells at 33 uM measured after 96 hrs by flow cytometry analysis relative to control; type: functional, CD4+ve Th; how it was run: as §1

**Q.** With `Cc1nnc2n1-c1ccc(Cl)cc1C(c1ccccc1)=NC2` [ALPRAZOLAM] as the compound, how does the Activity read?
**A.** The Activity was 35.7%.

system: CD8-positive T cell; assay: Antiproliferative activity against mouse CD8-positive T cells at 100 uM measured after 48 hrs by flow cytometry analysis; type: functional, cell-based; how it was run: as §3

**Q.** With `Cc1nnc2n1-c1ccc(Cl)cc1C(c1ccccc1)=NC2` [ALPRAZOLAM] as the compound, how does the Activity read?
**A.** Its Activity is “Active”.

system: not listed separately; assay: Induction of cell proliferation of human CD8-positive T cells at 100 uM measured after 96 hrs by flow cytometry analysis relative to control; type: functional; how it was run: as §2

**Q.** For `C[N+]1(C)CCc2cc3c(cc2[C@H]1[C@@H]1OC(=O)c2c1ccc1c2OCO1)OCO3.[I-]`, which Activity is on record?
**A.** The Activity was 20%.

— ChEMBL document CHEMBL5096209, “Structure-Activity Studies of 3,9-Diazaspiro[5.5]undecane-Based γ-Aminobutyric Acid Type A Receptor Antagonists with Immunomodulatory Effect” (J Med Chem, 2021)
